Assay outcomes from PubChem.
IDH1 mut inh – inhibitors of IDH1 R132H reductase, primary screen, biochemical, plate reader, single point | Isocitrate dehydrogenase [NADP] cytoplasmic (Homo sapiens), O75874 | diaphorase/resazurin fluorescence, 60 min | inhibition, % at 10 µM | hit rate 0.18% among 70,000; in the data active = inhibition above about 34%; inconclusive = no clear call, values can overlap the other calls; inactive = below about 11%
GASC1 inh – inhibitors of GASC-1 (KDM4C) histone demethylase, primary screen, biochemical, single concentration HTS; Lysine-specific demethylase 4C (Homo sapiens), Q9H3R0; GST-KDM4C 2-372, H3K9me3 peptide, LANCE TR-FRET; inhibition, % at 12.5 µM; hit rate 0.15% among 96,000; AID 720574, 2013;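 active = mean replicate inhibition above about 25%, with at least 55% of replicates also reaching it, limit read from the data, passing the limit was not always enough; inconclusive = only one of those two conditions met; inactive = neither condition met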
Target sequence (Q9H3R0 2-372 limits assumed): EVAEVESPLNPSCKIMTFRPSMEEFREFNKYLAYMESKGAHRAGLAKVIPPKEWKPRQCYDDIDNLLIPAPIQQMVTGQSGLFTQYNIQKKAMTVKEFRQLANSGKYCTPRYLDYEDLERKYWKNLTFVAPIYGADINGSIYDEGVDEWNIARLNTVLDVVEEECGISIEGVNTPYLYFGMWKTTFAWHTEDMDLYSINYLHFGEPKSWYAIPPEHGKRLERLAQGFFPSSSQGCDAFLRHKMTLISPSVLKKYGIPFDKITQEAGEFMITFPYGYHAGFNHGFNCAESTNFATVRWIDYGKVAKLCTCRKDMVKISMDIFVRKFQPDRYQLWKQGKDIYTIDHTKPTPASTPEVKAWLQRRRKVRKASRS
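System: N-terminal GST-fused human GASC-1 (KDM4C) fragment, residues 2-372 / Amount: 10 nM GST-KDM4C in enzyme reaction / Also added: H3K9me3 peptide with Fe(II)/2OG / Times: 30 min demethylation and 1 h detection at room temperature / Signal: LANCE TR-FRET / Read-out basis: Fall in 671/618 emission ratio as inhibition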
Tcruzi prolif – T. cruzi intracellular proliferation inhibitors, primary screen, cell-based, beta-gal Tulahuen parasites, NIH3T3 host, luminescence; T. cruzi beta-gal in NIH3T3, GalScreen luminescence, 90 h; inhibition, % at 8.34 µM; hit rate 5.9% among 77,000;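 active = mean inhibition above about 93%, with at least 55% of replicates each passing it, limit read from the data, passing the limit was not always enough; inconclusive = only one of those two conditions holds; inactive = neither condition holds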
Pf Dd2 inh – P. falciparum Dd2 growth inhibitors, primary screen, SYBR Green fluorescence, single dose replicates | 72 h; hits give low values | activity change, % at 10 µM | hit rate 2.3% among 94,000; in the data active = activity change below about -80%; inconclusive = no clear call, values can overlap the other calls
A number is an active result; – = inactive; ? = inconclusive; · = no result shown; ! = not confirmed by another sample. Shown are actives, neighbours in structure and some others; about 5.8% of the full set was active somewhere.

SMILES	IDH1 mut inh	GASC1 inh	Tcruzi prolif	Pf Dd2 inh
CC(C)CC#Cc1ccc2c(c1)O[C@@H](CN(C)Cc1cccc(F)c1)[C@H](C)CN([C@H](C)CO)S2(=O)=O	–	–	–	-92
COc1ccc(S(=O)(=O)N(C)C[C@H]2OCCCC[C@H](C)Oc3ccc(NS(=O)(=O)c4cccs4)cc3C(=O)N([C@@H](C)CO)C[C@H]2C)cc1	–	–	–	-83.4
COc1ccc(CN(C)C[C@H]2Oc3c(NC(=O)CCCCCC(=O)Nc4ccccc4N)cccc3C(=O)N([C@@H](C)CO)C[C@@H]2C)cc1	–	–	·	-94
CO[C@H]1CN(C)C(=O)c2ccc(NC(=O)Nc3cc(Cl)cc(Cl)c3)cc2OC[C@H](C)NC[C@H]1C	–	·	–	-88.6
COc1ccc2c3c(n(C)c2c1)[C@@H](CO)N(C(=O)c1ccc(F)cc1)CC31CCN(C(=O)c2ccc(F)cc2)CC1	·	–	·	-85.5
CO[C@H]1CN(C)C(=O)c2ccc(NS(=O)(=O)c3ccc(Cl)cc3)cc2OC[C@@H](C)NC[C@H]1C	93.4	79.9	–	–
C[C@@H]1CN([C@@H](C)CO)C(=O)Cc2cc(NC(=O)Cc3cn(C)c4ccccc34)ccc2O[C@H]1CN(C)Cc1ccc(Cl)c(Cl)c1	–	–	–	-82
Cc1ccc(-c2ccc([C@H]3[C@@H](CO)N4C(=O)CN(C(=O)Nc5cccc(F)c5)C[C@H]34)cc2)cc1	·	–	·	-83.6
O=S(=O)(N[C@H]1CC[C@@H](CCn2cc(C3(O)CCCC3)nn2)O[C@@H]1CO)c1ccc(F)cc1	–	36	–	–
CCCNC(=O)C[C@@H]1CC[C@@H]2[C@H](COC[C@@H](O)CN2C(=O)C2CCOCC2)O1	·	–	–	–
C[C@@H]1CN([C@H](C)CO)C(=O)c2cc(NC(=O)Nc3ccc(C(F)(F)F)cc3)ccc2O[C@H]1CN(C)C(=O)Nc1cccc2ccccc12	–	–	–	-95
CCCC#Cc1ccc([C@@H]2[C@@H](CO)N(C(=O)C3CCCCC3)[C@H]2C#N)cc1	·	–	–	–
COc1ccc(S(=O)(=O)N(C)C[C@H]2OCc3ccccc3-c3c(n(C)c4ccccc34)C(=O)N([C@H](C)CO)C[C@H]2C)cc1	–	–	–	–
C[C@@H]1CCCCO[C@H](CN(C)S(=O)(=O)c2ccc(Cl)cc2)[C@@H](C)CN([C@@H](C)CO)C(=O)c2cc(NC(=O)c3ccccc3)ccc2O1	–	–	–	-82.6
COc1ccc(S(=O)(=O)Nc2ccc3c(c2)C(=O)N([C@H](C)CO)C[C@H](C)[C@@H](CN(C)CC2CCCCC2)O3)cc1	–	·	–	–
O=C(c1ccc(F)cc1)N1CC(=O)N2[C@H](C1)[C@H](c1ccc(-c3cccnc3)cc1)[C@@H]2CO	·	–	·	–
COc1ccc(NCC(O)Cn2ccc3ccccc32)cc1 (stereo not drawn)	–	·	·	·
C[C@@H]1CN([C@H](C)CO)C(=O)c2cc(/C=C/c3ccccc3)cnc2O[C@@H]1CN(C)C(=O)C1CCCCC1	·	–	–	–
COc1ccc2c3c(n(C)c2c1)[C@H](CO)NCC31CN(Cc2ccc(-c3ccccn3)cc2)C1	·	–	·	-88.1
N#C[C@@H]1[C@H](c2ccc(C#CC3CCCCC3)cc2)[C@H](CO)N1C(=O)Nc1ccc(F)cc1	·	–	·	-88
Cc1noc(C)c1NC(=O)N(C)C[C@H]1Oc2ncc(C#CC3CCCC3)cc2C(=O)N([C@@H](C)CO)C[C@H]1C	·	–	–	–
N#C[C@H]1[C@H](c2ccc(C#CC3CCCCC3)cc2)[C@@H](CO)N1C(=O)Nc1ccc(F)cc1	·	–	·	-86
COc1ccc(S(=O)(=O)Nc2ccc3c(c2)C(=O)N([C@@H](C)CO)C[C@@H](C)[C@@H](CN(C)Cc2ccccc2)OCCCC[C@@H](C)O3)cc1	–	–	–	–
COc1ccc2c3c([nH]c2c1)[C@@H](CO)N(C(=O)Nc1ccc(F)cc1)CC31CCN(S(=O)(=O)c2cccc(C)c2)CC1	·	–	·	–
COC(=O)CCCCC(=O)c1[nH]c(=O)[nH]c1C	–	·	·	·
SMILES	IDH1 mut inh	GASC1 inh	Tcruzi prolif	Pf Dd2 inh
C[C@@H]1CCCCO[C@H](CN(C)Cc2ccc(Cl)c(Cl)c2)[C@@H](C)CN([C@@H](C)CO)C(=O)c2cc(NC(=O)C3CCCCC3)ccc2O1	·	–	–	-91.3
CN(C)C(=O)c1ccc(-c2ccc([C@@H]3[C@H]4CN(CCC(F)(F)F)CCCCN4[C@H]3CO)cc2)cc1	·	–	–	–
O=C(C[C@@H]1CC[C@@H]2[C@H](COC[C@H](O)CN2Cc2nccs2)O1)NCc1ccc(Oc2ccccc2)cc1	·	–	·	–
CC(C)(C)[S@@](=O)N1Cc2cc(C(=O)NCc3ccncc3)nc(-c3cccc(-c4ccncc4)c3)c2[C@H]1CCO	–	–	–	–
COc1ccc(NC(=O)Nc2ccc3c(c2)C(=O)N([C@H](C)CO)C[C@H](C)[C@@H](CN(C)C(=O)Nc2ccc4c(c2)OCO4)OCCCC[C@H](C)O3)cc1	–	–	–	–
C[C@@H]1CCCCO[C@@H](CN(C)Cc2ccc(Cl)c(Cl)c2)[C@@H](C)CN([C@@H](C)CO)C(=O)c2cc(NC(=O)NC3CCCCC3)ccc2O1	·	–	–	–
COc1ccccc1S(=O)(=O)N(C)C[C@@H]1Oc2cc(C#CCC(C)C)ccc2S(=O)(=O)N([C@H](C)CO)C[C@@H]1C	–	–	–	-85!
N#C[C@H]1[C@H](c2ccc(-c3cccc(F)c3)cc2)[C@H](CO)N1C(=O)c1cccnc1	·	–	–	-91
C[C@@H]1CN([C@@H](C)CO)C(=O)c2cc(NC(=O)c3ccncc3)ccc2O[C@@H](C)CCCCO[C@@H]1CN(C)S(=O)(=O)c1ccccc1	–	–	·	–
CC(C)C#Cc1ccc([C@@H]2[C@@H](C#N)N(C(=O)c3ccccn3)[C@H]2CO)cc1	·	–	–	–
Cc1cccc(C)c1OCC(=O)Nc1ccc([N+](=O)[O-])cc1O	–	·	·	·
Cc1ccccc1-c1ccc(C2[C@@H]3CN(Cc4cccnc4)C[C@H]2N3)cc1 (stereo partly drawn)	·	–	·	-90.3!
N#Cc1ccc(-c2ccc3c(c2)[C@H]2[C@H](CCN2C(=O)C2CCCC2)[C@H](CO)N3)cc1	·	·	·	-86
CO[C@@H]1CN(C)C(=O)c2cc(NC(=O)c3ccc(-c4ccccc4)cc3)ccc2OC[C@@H](C)NC[C@@H]1C	–	–	·	-96.6
CC(C)NC(=O)Nc1ccc2c(c1)C(=O)N([C@@H](C)CO)C[C@@H](C)[C@H](CN(C)C(=O)Nc1cccc3ccccc13)OCCCC[C@H](C)O2	·	–	–	-85.7
CO[C@@H]1CN(C)C(=O)c2cc(NC(=O)NC(C)C)ccc2OC[C@@H](C)N(CC2CC2)C[C@H]1C	–	–	–	–
CCC(=O)N1CC2(C1)CN(Cc1cccc(Cl)c1)[C@H](CO)c1[nH]c3cc(OC)ccc3c12	·	·	·	-89
CCCN(C)C[C@H]1OCCCC[C@@H](C)Oc2ccc(NC(=O)Nc3ccc4c(c3)OCO4)cc2C(=O)N([C@H](C)CO)C[C@@H]1C	·	–	–	-86
